In ChEMBL document CHEMBL2163334, “Discovery of highly potent and selective pan-Aurora kinase inhibitors with enhanced in vivo antitumor therapeutic index” (J Med Chem, 2012):
Activity calls are given as the source filed them. The rule behind the calls is not given here.

Columns and labels:
[1] = Clearance in Sprague-Dawley rat at 1 mg/kg, iv administered using PEG400/water as vehicle; type: ADME, organism-based; design: dose 1 mg/kg, route intravenous; settings: in vivo
In short: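 SD rats fasted overnight, given 1 mg/kg iv in PEG400/water (3:1, v/v); three per arm. Blood into K3 EDTA at 5, 15, 30 min, 1, 2, 4, 6, 24 h, spun at 4 °C; plasma extracted with six volumes acetonitrile plus internal standard and quantified by LC-MS/MS (C8 column, formic acid/ACN gradient).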

[2] = target: Aurora kinase B (Homo sapiens, UniProt Q96GD4); experiment: Inhibition of Aurora kinase B-mediated histone H3 Ser10 phosphorylation in human HCT116 cells after 2 hrs by sandwich ELISA; type: cell-based, HCT-116
Sequence of Aurora kinase B (Q96GD4 whole entry): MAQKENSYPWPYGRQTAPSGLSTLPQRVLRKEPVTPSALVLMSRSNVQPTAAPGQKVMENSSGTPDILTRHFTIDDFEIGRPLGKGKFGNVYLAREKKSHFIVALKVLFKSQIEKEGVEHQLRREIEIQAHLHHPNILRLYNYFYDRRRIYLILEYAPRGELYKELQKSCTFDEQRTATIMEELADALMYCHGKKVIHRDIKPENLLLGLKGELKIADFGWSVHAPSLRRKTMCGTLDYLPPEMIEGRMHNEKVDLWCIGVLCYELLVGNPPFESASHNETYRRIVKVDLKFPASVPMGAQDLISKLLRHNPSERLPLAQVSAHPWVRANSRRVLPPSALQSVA
In short: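 HCT-116 cells seeded 4 × 10⁴/well, 4-6 h at 37 °C, then arrested overnight (16-18 h) with nocodazole at 66 ng/mL final. Treated 2 h with nine-point 3-fold dilutions in DMSO; lysed with phosphatase inhibitor, phospho-H3 (Ser10) sandwich ELISA read at 450 nm. IC50 = 50% inhibition of phosphorylation; duplicate runs averaged.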

[3] = system: HCT-116; experiment: Antiproliferative activity against human HCT116 cells after 72 hrs by BrdU-based ELISA; type: functional, cell-based; settings: HCT-116, 72 h
In short: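 HCT-116 cells in McCoy's 5A with 10% FBS and pen/strep, seeded 800 cells/well, left overnight at 37 °C, 5% CO2. Nine-point 3-fold serial dilutions in DMSO added for 72 h; BrdU colorimetric ELISA read at 450 and 690 nm. IC50 is the concentration halving proliferation; duplicate runs averaged.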

[4] = Half life in Nu/Nu rat at 15 mg/kg, iv administered using TPPW as vehicle; type: ADME, organism-based; design: dose 15 mg/kg, route intravenous; settings: in vivo
In short: (§1)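 Plasma from K3 EDTA blood at 5, 15, 30 min, 1, 2, 4, 6, 24 h; acetonitrile extraction with internal standard, LC-MS/MS on C8 column, 5-95% ACN gradient with 0.05% formic acid.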

[5] = system: HCT-116; experiment: Antitumor activity against human HCT116 cells xenografted in athymic nude rat assessed as tumor growth inhibition at 2.5 mg/kg, iv administered QD for 4 days per week followed by 3 days off per week for 3 weeks; type: functional, organism-based; design: dose 2.5 mg/kg
In short: (§2)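 Subcutaneous flank HCT-116 xenografts in nude rats; at Day 1 groups of 10 with mean tumor 301-306 mm³. Tail-vein iv in TPPW (2% Tween-80, 5% propylene glycol, 10% PG-400, 83% water) at 10 mL/kg, weight-adjusted: days 1,3,5,8,10,12,15,17,19 or days 1-4, 8-11, 15-18. Irinotecan control 100 mg/kg ip weekly ×3.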

[6] = Clearance in athymic Nu/Nu rat at 5 mg/kg, iv administered using TPPW as vehicle; type: ADME, organism-based; design: dose 5 mg/kg, route intravenous; settings: in vivo; in short: as §1
[7] = system: HCT-116; experiment: Antitumor activity against human HCT116 cells xenografted in athymic nude rat assessed as tumor growth inhibition at 10 mg/kg, iv administered QD for 4 days per week followed by 3 days off per week for 3 weeks; type: functional, organism-based; design: dose 10 mg/kg; in short: as §2
[8] = system: Rattus norvegicus; experiment: Toxicity in athymic nude rat bearing human HCT116 cells assessed as adverse effects at 5 to 10 mg/kg, iv administered QD for 4 days per week followed by 3 days off per week for 3 weeks; type: organism-based, HCT-116; design: dose 5-10 mg/kg, route intravenous; settings: in vivo; in short: as §2
[9] = Protein binding in plasma; type: ADME, cell-free; settings: read-out: PPB

clearance [1]: 21.1 mL/min/kg
IC50 [2]: 6.1 nM
IC50 [3]: 1.2 nM
half-life [4]: 3.7 h
clearance [6]: 19.2 mL/min/kg
fraction unbound [9]: 0.01
SMILES: Cc1cc(Nc2nc(Sc3ccc(NC(=O)CN4CC[C@@H](C(=O)N5CCC(F)(F)C5)C4)cc3)nn3cccc23)n[nH]1
TGI [5]: Active
TGI [7]: Active
Activity [8]: Non-toxic
